Laboratory results as given in ChEMBL document CHEMBL5252636, “Host-guest binding of tetracationic cyclophanes to photodynamic agents inhibits posttreatment phototoxicity and maintains antitumour efficacy” (RSC Med Chem, 2023).
The source made the active and inactive calls. The rule behind the calls is not given here.

Legend:
[1] = Water solubility of compound; type: physicochemical
[2] = Phototoxicity in laser irradiated BALB/c mouse implanted with mouse B16-F10 cells assessed as pathological changes in skin at 4 mg/kg, followed by sunlight irradiation for 0.5 hr and measured on day 3 by H and E staining based analysis; conditions: in vivo
[3] = Phototoxicity in laser irradiated BALB/c mouse implanted with mouse B16-F10 cells assessed as epidermal thickening at 4 mg/kg, sc administered for 3 days followed by sunlight irradiation for 0.5 hr and […] by H and E staining based analysis; type: toxicity, organism-based; conditions: in vivo, iv, in the assay text read “iv administered” for “sc administered”
Procedure, shortened: (§1)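 Female nude BALB/c mice, 7–8 weeks old, received 1×10^5 B16F10 cells s.c. on the right front back (n=8). At ~20 mm³, mice got Photofrin 4.0 mg/kg i.v. and were kept dark for 24 h. Tumours were then lit with a 635 nm laser (145 mW/cm², 7 min), followed within 30 min by compound 4.0 mg/kg i.v. On day 3 came a solar simulator (100 mW/cm², 30 min). Tumour volume (L×W²/2) was measured daily, skin imaged every 2 days, and H&E done on day 13.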

H9c2 = assay: Cytotoxicity against rat H9c2 cells assessed as reduction in cell viability up to 100 microg/ml incubated for 24 hrs by MTT assay; type: toxicity, cell-based; conditions: h9c2, 24 h, up to 100 µg/mL, in the assay text read “CCK-8 assay” for “MTT assay”
Procedure, shortened: (§2)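 CCK-8 viability assay. H9C2 cells were grown in DMEM with 10% FBS, and L02 cells in 1640 medium with 20% FBS, both at 37 °C in 5% CO₂. Cells were seeded at 1×10^4 per well, allowed to adhere for 24 h, then exposed to 0–100 µg/mL for 24 h. CCK-8 was added for 1 h and A450 read. Viability is expressed as % of untreated cells; six independent experiments.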

B16-F10 [4] = assay: Antitumor activity against mouse B16-F10 cells implanted BALB/c mouse assessed as increase in tumor cell apoptosis at 4 mg/kg, iv by tunel staining based immunohistochemical analysis
[5] = Hemolytic activity in human RBC assessed as hemolysis up to 100 microg/ml measured after 1 hr; type: toxicity, cell-based, Erythrocyte; conditions: red blood cells, up to 100 µg/mL, read-out: Activity
Procedure, shortened: (§3)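 Erythrocytes from Sprague Dawley rat or human O-type were used as a 5% (v/v) suspension in normal saline. They were incubated with compound (final 0–100 µg/mL) at 37 °C for 1 h, then centrifuged at 3000 rpm for 10 min at 4 °C. Hemoglobin in the supernatant was read at 545 nm. Saline served as 0% and deionized water as 100% hemolysis.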

[6] = Phototoxicity in laser irradiated BALB/c mouse implanted with mouse B16-F10 cells assessed as skin injury at 4 mg/kg, followed by sunlight irradiation for 0.5 hr and measured on day 11; conditions: in vivo, 264 h
L02 = assay: Cytotoxicity against human L02 cells assessed as reduction in cell viability up to 100 microg/ml incubated for 24 hrs by MTT assay; type: toxicity, cell-based; conditions: l02, 24 h, up to 100 µg/mL, in the assay text read “CCK-8 assay” for “MTT assay”; procedure, shortened: as §2
[7] = Phototoxicity in laser irradiated BALB/c mouse implanted with mouse B16-F10 cells assessed as pathological changes in lung at 4 mg/kg, followed by sunlight irradiation for 0.5 hr and measured on day 3 by H and E staining based analysis; conditions: in vivo
[8] = Phototoxicity in laser irradiated BALB/c mouse implanted with mouse B16-F10 cells at 2 mg/kg, followed by sunlight irradiation for 24 hr in presence of dopamine; conditions: in vivo, 96 h
[9] = Phototoxicity in laser irradiated BALB/c mouse implanted with mouse B16-F10 cells assessed as hair follicle enlargement at 4 mg/kg, sc administered for 3 days followed by sunlight irradiation for 0.5 hr and […] by H and E staining based analysis; type: toxicity, organism-based; conditions: in vivo, iv, in the assay text read “iv administered” for “sc administered”; procedure, shortened: as §1
B16-F10 [10] = assay: Antitumor activity against mouse B16-F10 cells implanted BALB/c mouse assessed as reduction in size at 4 mg/kg
[11] = Phototoxicity in laser irradiated BALB/c mouse implanted with mouse B16-F10 cells assessed as pathological changes in kidney at 4 mg/kg, sc administered for 3 days followed by sunlight irradiation for 0.5 hr and […] by H and E staining based analysis; type: toxicity, organism-based; conditions: in vivo, iv, in the assay text read “iv administered” for “sc administered”; procedure, shortened: as §1
[12] = Phototoxicity in laser irradiated BALB/c mouse implanted with mouse B16-F10 cells assessed as increase in tumor volume at 4 mg/kg, followed by sunlight irradiation for 0.5 hr and measured on day 13; conditions: in vivo, 312 h
[13] = Hemolytic activity in rat RBC assessed as hemolysis up to 100 microg/ml measured after 1 hr; type: toxicity, cell-based, Erythrocyte; conditions: red blood cells, up to 100 µg/mL, read-out: Activity; procedure, shortened: as §3
[14] = Phototoxicity in laser irradiated BALB/c mouse implanted with mouse B16-F10 cells at 2 mg/kg, followed by sunlight irradiation for 24 hr; conditions: in vivo, 96 h

Compound `C[n+]1ccc(-c2ccc(-c3cc[n+](C)cc3)c3ccccc23)cc1.[Cl-].[Cl-]` has a solubility [1] of 13.1 mM.
For `C[n+]1ccc(-c2ccc3cc(-c4cc[n+](C)cc4)ccc3c2)cc1.[Cl-].[Cl-]`, the solubility [1] was 3.5 mM.
In the case of `[Cl-].[Cl-].[Cl-].[Cl-].c1cc2ccc1C[n+]1ccc(cc1)-c1ccc3cc(ccc3c1)-c1cc[n+](cc1)Cc1ccc(cc1)C[n+]1ccc(cc1)-c1ccc3cc(ccc3c1)-c1cc[n+](cc1)C2`, the Activity [2] is reported as 67%, the Activity [3] is reported as “Non-Toxic” and the Activity (H9c2) is reported as “>= 90%”. For the same compound, the Activity (B16-F10 [4]) was “Active”, the hemolysis at 1 h [5] was no more than 5% and the Activity [6] was “Non-Toxic”. The Activity (L02) was “>= 90%”, the Activity [7] was 41% and the Activity [8] was “Non-Toxic”. The Activity [9] was “Non-Toxic”, the Activity (B16-F10 [10]) was 26 mm3 and the Activity [11] was 66%. For the same compound, the Activity [12] was 1344 mm3, the hemolysis at 1 h [13] was no more than 5% and the Activity [14] was “Non-Toxic”.
Compound `C[n+]1ccc(-c2cccc3c(-c4cc[n+](C)cc4)cccc23)cc1.[Cl-].[Cl-]` has a solubility [1] of 20.7 mM.
